Measurements: ChEMBL document CHEMBL3779809, “Bioactive Enmein-Type ent-Kaurane Diterpenoids from Isodon phyllostachys” (J Nat Prod, 2016)
The source made the active and inactive calls. The calls are words filed in the database; no cut-off is given here.

Tests used:
[1] = Cytotoxicity against human HL60 cells assessed as cell viability after 48 hrs by MTS assay; format: functional, cell-based; details: HL-60, 48 h
In short: (§1)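 Cells grown in RPMI-1640 or DMEM with 10% FBS at 37 °C, 5% CO2. Seeded, incubated 12 h, then exposed to a range of concentrations in triplicate for 48 h. Viability read by MTS reduction to formazan. IC50 calculated by Reed and Muench method; cis-platin positive control.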

MCF7 [2] = experiment: Cytotoxicity against human MCF7 cells assessed growth inhibition at 40 uM after 48 hrs by MTS assay relative to control; format: functional
In short: (§2)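 Cultured in RPMI-1640 or DMEM with 10% FBS at 37 °C under 5% CO2. Cells seeded, given 12 h at 37 °C, then treated with compound at 40 μM for 48 h. Growth inhibition measured by MTS assay (formazan colorimetry).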

MCF7 [3] = experiment: Cytotoxicity against human MCF7 cells assessed as cell viability after 48 hrs by MTS assay; format: functional, cell-based; details: MCF7, 48 h; in short: as §1
A549 [4] = experiment: Cytotoxicity against human A549 cells assessed as cell viability after 48 hrs by MTS assay; format: functional, cell-based; details: A549, 48 h; in short: as §1
SW480 [5] = experiment: Cytotoxicity against human SW480 cells assessed as cell viability after 48 hrs by MTS assay; format: functional, cell-based; details: SW480, 48 h; in short: as §1
A549 [6] = experiment: Cytotoxicity against human A549 cells assessed growth inhibition at 40 uM after 48 hrs by MTS assay relative to control; format: functional; in short: as §2
[7] = Cytotoxicity against human SMMC7721 cells assessed as cell viability after 48 hrs by MTS assay; format: functional, cell-based; details: SMMC-7721, 48 h; in short: as §1
SMMC-7721 = experiment: Cytotoxicity against human SMMC7721 cells assessed growth inhibition at 40 uM after 48 hrs by MTS assay relative to control; format: functional; in short: as §2
HL-60 = experiment: Cytotoxicity against human HL60 cells assessed growth inhibition at 40 uM after 48 hrs by MTS assay relative to control; format: functional; in short: as §2
SW480 [8] = experiment: Cytotoxicity against human SW480 cells assessed growth inhibition at 40 uM after 48 hrs by MTS assay relative to control; format: functional; in short: as §2

SMILES	IC50 [1] [µM]	growth inhibition (GI) (MCF7 [2])	IC50 (MCF7 [3]) [µM]	IC50 (A549 [4]) [µM]	IC50 (SW480 [5]) [µM]	growth inhibition (GI) (A549 [6])	IC50 [7] [µM]	growth inhibition (GI) (SMMC-7721)	growth inhibition (GI) (HL-60)	growth inhibition (GI) (SW480 [8])
C[C@H]1C(=O)[C@]23C[C@@H]1CC[C@H]2C12C(O)O[C@@H](O)[C@@H]1C(C)(C)CC[C@@H]2OC3=O (stereo not given in full)	> 40	inactive	> 40	> 40	> 40	inactive	> 40	inactive	inactive	inactive
C[C@@H]1C(=O)[C@]23C[C@@H]1CC[C@H]2C12CO[C@@H](O)[C@@H]1C(C)(C)CC[C@@H]2OC3=O (stereo not given in full)	> 40	inactive	> 40	> 40	> 40	inactive	> 40	inactive	inactive	inactive
CO[C@H]1O[C@@H](O)[C@@H]2C(C)(C)CC[C@@H]3OC(=O)[C@@]45C[C@H](CC[C@H]4C132)[C@@H](C)C5=O (stereo not given in full)	> 40	inactive	> 40	> 40	> 40	inactive	> 40	inactive	inactive	inactive
C=C1[C@H]2C[C@@H](O)[C@H]3C45CO[C@@H]6OC[C@](C)(CC[C@@H]4OC(=O)[C@]3(C2)[C@@H]1O)[C@@H]65 (stereo not given in full)	> 40	inactive	> 40	> 40	> 40	inactive	> 40	inactive	inactive	inactive
C[C@]12CC[C@@H]3OC(=O)[C@@]45C[C@H](C[C@@H](O)[C@@H]4[C@]34CO[C@H](OC1)[C@H]24)[C@@]1(CCC2=C(O1)[C@]13C[C@@H]2C[C@@H](O)[C@@H]1[C@]12CO[C@@H]4OC[C@](C)(CC[C@@H]1OC3=O)[C@@H]42)C5=O	> 40	inactive	> 40	> 40	> 40	inactive	> 40	inactive	inactive	inactive
C[C@H]1C(=O)[C@]23C[C@@H]1CC[C@H]2C12[C@H](O)OC[C@@H]1C(C)(C)CC[C@@H]2OC3=O (stereo not given in full)	> 40	inactive	> 40	> 40	> 40	inactive	> 40	inactive	inactive	inactive
CO[C@@H]1O[C@@H](O)[C@@H]2C(C)(C)CC[C@@H]3OC(=O)[C@@]45C[C@H](CC[C@H]4C132)[C@@H](C)C5=O (stereo not given in full)	> 40	inactive	> 40	> 40	> 40	inactive	> 40	inactive	inactive	inactive
COC[C@H]1C(=O)[C@]23C[C@@H]1C[C@@H](O)[C@H]2C12CO[C@@H](O)[C@@H]1C(C)(C)CC[C@@H]2OC3=O (stereo not given in full)	> 40	inactive	> 40	> 40	> 40	inactive	> 40	inactive	inactive	inactive
C=C1[C@H]2CC[C@@H]3[C@](C2)(C(=O)O[C@H]2C[C@@H]4OC5O[C@@H](O)[C@H](C4(C)C)[C@@]523)[C@@H]1O	> 40	inactive	> 40	> 40	> 40	inactive	> 40	inactive	inactive	inactive
C[C@H]1C(=O)[C@]23C[C@@H]1CC[C@H]2C12[C@H](CCC(C)(C)[C@H]1CO[C@@H]2O)OC3=O (stereo not given in full)	> 40	inactive	> 40	> 40	> 40	inactive	> 40	inactive	inactive	inactive
COC[C@@H]1C(=O)[C@]23C[C@@H]1C[C@@H](O)[C@H]2C12CO[C@@H](O)[C@@H]1C(C)(C)CC[C@@H]2OC3=O (stereo not given in full)	> 40	inactive	> 40	> 40	> 40	inactive	> 40	inactive	inactive	inactive
C[C@H]1C(=O)[C@]23C[C@@H]1C[C@@H](O)[C@H]2C12CO[C@@H](O)[C@@H]1C(C)(C)CC[C@@H]2OC3=O (stereo not given in full)	> 40	inactive	> 40	> 40	> 40	inactive	> 40	inactive	inactive	inactive
C=C1C(=O)[C@]23C[C@@H]1C[C@@H](O)[C@H]2C12CO[C@@H](O)[C@@H]1C(C)(C)[C@@H](O)C[C@@H]2OC3=O (stereo not given in full)	> 40	inactive	> 40	> 40	> 40	inactive	> 40	inactive	inactive	inactive
CO[C@@H]1OC(O)C23[C@H](CCC(C)(C)[C@@H]12)OC(=O)[C@@]12C[C@H](CC[C@@H]31)[C@@H](C)C2=O (stereo not given in full)	> 40	inactive	> 40	> 40	> 40	inactive	> 40	inactive	inactive	inactive
C=C1[C@H]2CC[C@H]3C45C(O)O[C@@H](OC)[C@@H]4C(C)(C)CC[C@@H]5OC(=O)[C@]3(C2)[C@@H]1O (stereo not given in full)	> 40	inactive	> 40	> 40	> 40	inactive	> 40	inactive	inactive	inactive
